{"source": "ChEMBL document CHEMBL2157911", "about": "“Synthesis and biological evaluation of a series of podophyllotoxins derivatives as a class of potent antitubulin agents” (Bioorg Med Chem, 2012)", "key": {"[1]": {"system": "HeLa", "assay": "Cytotoxicity against human HeLa cells after 48 hrs", "type": "functional, cell-based", "procedure,_shortened": "(§1)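 Cells were grown in RPMI 1640 with 10% fetal serum, 2 mM L-glutamine, […], penicillin and streptomycin. Log-phase cells were seeded, left 24 h at 37 °C/5% CO2 to attach, then exposed to 0–100 µM compound for 48 h (DMSO <0.1%), five wells per concentration.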"}, "[2]": {"system": "K562", "assay": "Cytotoxicity against human K562 cells after 48 hrs", "type": "functional, cell-based", "conditions": "K562, 48 h", "procedure,_shortened": "as §1"}, "[3]": {"system": "HepG2", "assay": "Cytotoxicity against human HepG2 cells after 48 hrs", "type": "functional, cell-based", "conditions": "HepG2, 48 h", "procedure,_shortened": "as §1"}, "[4]": {"system": "SGC-7901", "assay": "Cytotoxicity against human SGC7901 cells after 48 hrs", "type": "functional, cell-based", "conditions": "SGC-7901, 48 h", "procedure,_shortened": "as §1"}, "[5]": {"assay": "Inhibition of goat brain tubulin polymerization after 30 mins", "set-up": "species or system Capra hircus", "procedure,_shortened": "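Goat brain tubulin was purified by two polymerization–depolymerization cycles. Tubulin (10 µM) was incubated with compound at 0, 10, 20, 40 or 60 µM in buffer containing 20% glycerol and […] at 37 °C, then cooled to 0 °C. Assembly was followed turbidimetrically in a fluorescence plate reader.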"}}}
{"molecule": "CCCN(CCC)/C(CCO[C@@H]1c2cc3c(cc2[C@@H](c2cc(OC)c(OC)c(OC)c2)[C@H]2C(=O)OC[C@@H]21)OCO3)=N/S(C)(=O)=O", "values": [{"measurement": "IC50", "setting": "[1]", "result": 2.63, "unit": "µM"}, {"measurement": "IC50", "setting": "[2]", "result": 2.96, "unit": "µM"}, {"measurement": "IC50", "setting": "[3]", "result": 2.14, "unit": "µM"}, {"measurement": "IC50", "setting": "[4]", "result": 2.87, "unit": "µM"}]}
{"molecule": "COc1cc([C@@H]2c3cc4c(cc3[C@@H](OCC/C(=N\\S(C)(=O)=O)NCc3ccccc3)[C@H]3COC(=O)[C@H]23)OCO4)cc(OC)c1OC", "values": [{"measurement": "IC50", "setting": "[1]", "result": 11.2, "unit": "µM"}, {"measurement": "IC50", "setting": "[2]", "result": 12.1, "unit": "µM"}, {"measurement": "IC50", "setting": "[3]", "result": 17.9, "unit": "µM"}, {"measurement": "IC50", "setting": "[4]", "result": 19.2, "unit": "µM"}]}
{"molecule": "COc1cc([C@@H]2c3cc4c(cc3[C@@H](OCC/C(=N\\S(C)(=O)=O)N3CCCCC3)[C@H]3COC(=O)[C@H]23)OCO4)cc(OC)c1OC", "values": [{"measurement": "IC50", "setting": "[1]", "result": 10.4, "unit": "µM"}, {"measurement": "IC50", "setting": "[2]", "result": 9.01, "unit": "µM"}, {"measurement": "IC50", "setting": "[3]", "result": 57.1, "unit": "µM"}, {"measurement": "IC50", "setting": "[4]", "result": 18.2, "unit": "µM"}]}
{"molecule": "COc1cc([C@@H]2c3cc4c(cc3[C@@H](OCC/C(=N\\S(C)(=O)=O)N3CCCC3)[C@H]3COC(=O)[C@H]23)OCO4)cc(OC)c1OC", "values": [{"measurement": "IC50", "setting": "[1]", "result": 5.99, "unit": "µM"}, {"measurement": "IC50", "setting": "[2]", "result": 8.34, "unit": "µM"}, {"measurement": "IC50", "setting": "[3]", "result": 20.8, "unit": "µM"}, {"measurement": "IC50", "setting": "[4]", "result": 11.2, "unit": "µM"}]}
{"molecule": "COc1cc([C@@H]2c3cc4c(cc3[C@@H](OCC/C(=N\\S(C)(=O)=O)N(C3CCCCC3)C3CCCCC3)[C@H]3COC(=O)[C@H]23)OCO4)cc(OC)c1OC", "values": [{"measurement": "IC50", "setting": "[1]", "result": 4.33, "unit": "µM"}, {"measurement": "IC50", "setting": "[2]", "result": 2.61, "unit": "µM"}, {"measurement": "IC50", "setting": "[3]", "result": 1.95, "unit": "µM"}, {"measurement": "IC50", "setting": "[4]", "result": 3.21, "unit": "µM"}]}
{"molecule": "COc1cc([C@@H]2c3cc4c(cc3[C@@H](OCC/C(N)=N\\S(C)(=O)=O)[C@H]3COC(=O)[C@H]23)OCO4)cc(OC)c1OC", "values": [{"measurement": "IC50", "setting": "[1]", "result": 3.75, "unit": "µM"}, {"measurement": "IC50", "setting": "[2]", "result": 3.48, "unit": "µM"}, {"measurement": "IC50", "setting": "[3]", "result": 2.87, "unit": "µM"}, {"measurement": "IC50", "setting": "[4]", "result": 4.31, "unit": "µM"}]}
{"molecule": "COc1cc([C@@H]2c3cc4c(cc3[C@@H](OCC/C(=N\\S(C)(=O)=O)N(C)C)[C@H]3COC(=O)[C@H]23)OCO4)cc(OC)c1OC", "values": [{"measurement": "IC50", "setting": "[1]", "result": 2.58, "unit": "µM"}, {"measurement": "IC50", "setting": "[2]", "result": 5.18, "unit": "µM"}, {"measurement": "IC50", "setting": "[3]", "result": 4.17, "unit": "µM"}, {"measurement": "IC50", "setting": "[4]", "result": 3.71, "unit": "µM"}]}
{"molecule": "COc1cc2c(c(OC)c1OC)-c1ccc(OC)c(=O)cc1[C@@H](NC(C)=O)CC2", "note": "[COLCHICINE]", "values": [{"measurement": "IC50", "setting": "[1]", "result": 0.1, "unit": "µM"}, {"measurement": "IC50", "setting": "[2]", "result": 0.55, "unit": "µM"}, {"measurement": "IC50", "setting": "[3]", "result": 0.02, "unit": "µM"}, {"measurement": "IC50", "setting": "[4]", "result": 0.05, "unit": "µM"}]}
{"molecule": "COc1cc([C@@H]2c3cc4c(cc3[C@H](O)[C@H]3COC(=O)[C@H]23)OCO4)cc(OC)c1OC", "note": "[PODOFILOX]", "values": [{"measurement": "IC50", "setting": "[5]", "result": 24, "unit": "µM"}, {"measurement": "IC50", "setting": "[1]", "result": 0.14, "unit": "µM"}, {"measurement": "IC50", "setting": "[2]", "result": 4.51, "unit": "µM"}, {"measurement": "IC50", "setting": "[3]", "result": 0.51, "unit": "µM"}, {"measurement": "IC50", "setting": "[4]", "result": 0.34, "unit": "µM"}]}
